Measured values taken from ChEMBL document CHEMBL1833793 (Bioorg Med Chem Lett, 2011).

How the values were obtained:
[1] = biological target: T1, Neuropeptide Y receptor type 5 (Homo sapiens, UniProt Q15761); experiment: Antagonist activity at human NPY5 receptor assessed as calcium mobilization by FLIPR assay; format: functional
T1 sequence (Q15761 whole entry): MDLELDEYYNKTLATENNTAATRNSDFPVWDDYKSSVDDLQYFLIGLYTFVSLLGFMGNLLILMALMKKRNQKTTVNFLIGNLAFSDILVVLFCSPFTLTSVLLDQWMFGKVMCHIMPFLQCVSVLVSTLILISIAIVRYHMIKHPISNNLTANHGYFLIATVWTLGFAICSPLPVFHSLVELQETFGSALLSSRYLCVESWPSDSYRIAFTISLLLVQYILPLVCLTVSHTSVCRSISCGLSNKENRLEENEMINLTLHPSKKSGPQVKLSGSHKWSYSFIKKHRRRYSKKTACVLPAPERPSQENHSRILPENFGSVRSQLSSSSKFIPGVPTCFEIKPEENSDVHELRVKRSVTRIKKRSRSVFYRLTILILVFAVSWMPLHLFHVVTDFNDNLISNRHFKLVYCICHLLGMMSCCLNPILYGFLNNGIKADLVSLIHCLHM

[2] = biological target: Neuropeptide Y receptor type 4 (Homo sapiens, UniProt P50391); experiment: Antagonist activity at human NPY4 receptor assessed as calcium mobilization by FLIPR assay; format: functional
Liver microsomes = experiment: Intrinsic clearance in human liver microsome; format: ADME
[3] = Plasma concentration in rat at 10 mg/kg, po after 4 hrs; format: ADME, organism-based; design: dose 10 mg/kg, route oral
How it was run: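 Single oral dose of 10 mg/kg in rats, two animals. Plasma was sampled at 4 h and the two values averaged. LOQ 2 ng/mL.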

[4] = Drug uptake in rat brain at 10 mg/kg, po after 4 hrs; format: ADME, organism-based; design: dose 10 mg/kg, route oral; settings: read-out: Drug uptake
How it was run: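 Rat single oral dose of 10 mg/kg, two animals; plasma and brain homogenate levels measured at 4 h and averaged; quantification limit 2 ng/mL plasma, 2 ng/g brain.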

[5] = biological target: Voltage-gated inwardly rectifying potassium channel KCNH2 (Homo sapiens, UniProt Q12809); experiment: Inhibition of human ERG by patch-clamp assay
[6] = Plasma protein binding in human; format: ADME, cell-free; settings: read-out: PPB (converted)
Cytochrome P450 1A2 = biological target: T2, Cytochrome P450 1A2 (Homo sapiens, UniProt P05177); experiment: Inhibition of CYP1A2; format: ADME
T2 sequence (P05177 whole entry): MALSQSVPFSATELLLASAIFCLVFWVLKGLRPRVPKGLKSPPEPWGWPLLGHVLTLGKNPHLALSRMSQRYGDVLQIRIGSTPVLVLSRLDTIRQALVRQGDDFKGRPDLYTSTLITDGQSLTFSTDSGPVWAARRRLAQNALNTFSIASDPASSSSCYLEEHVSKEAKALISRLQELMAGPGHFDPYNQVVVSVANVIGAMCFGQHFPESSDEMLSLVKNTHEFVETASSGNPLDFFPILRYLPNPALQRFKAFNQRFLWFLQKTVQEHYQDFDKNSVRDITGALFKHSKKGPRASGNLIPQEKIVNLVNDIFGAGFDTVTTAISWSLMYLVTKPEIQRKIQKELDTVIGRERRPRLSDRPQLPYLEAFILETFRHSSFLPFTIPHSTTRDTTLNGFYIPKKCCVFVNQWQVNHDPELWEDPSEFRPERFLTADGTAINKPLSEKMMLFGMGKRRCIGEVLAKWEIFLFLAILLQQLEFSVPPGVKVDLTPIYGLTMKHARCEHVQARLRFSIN

Cytochrome P450 2C9 = Cytochrome P450 2C9 (Homo sapiens, UniProt P11712); experiment: Inhibition of CYP2C9; format: ADME
Cytochrome P450 2C19 = Cytochrome P450 2C19 (Homo sapiens, UniProt P33261); experiment: Inhibition of CYP2C19; format: ADME
[7] = Apparent permeability from apical to basolateral side of the human Caco2 cells; format: ADME, cell-based; settings: Caco-2
[8] = Apparent permeability from basolateral to apical side of the human Caco2 cells; format: ADME, cell-based; settings: Caco-2
[9] = Oral bioavailability in Sprague-Dawley rat at 2 mg/kg by HPLC analysis; format: ADME, organism-based; settings: in vivo
How it was run: (§1)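 Male Sprague-Dawley rats (200–250 g, n = 2) with jugular and carotid cannulae, dosed 1 mg/kg iv and 2 mg/kg po in crossover after 24 h washout. Vehicle was 20% beta cyclodextrin, pH adjusted with methanesulfonic acid to give a solution. Automated serial blood sampling took 12 time points over 24 h. Plasma was quantified by HPLC-MS/MS, with noncompartmental analysis.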

[10] = Volume of distribution at steady state in Sprague-Dawley rat at 1 mg/kg, iv and 2 mg/kg, po by HPLC analysis; format: ADME, organism-based; settings: in vivo, read-out: Vdss; how it was run: as §1
[11] = Half life in Sprague-Dawley rat at 1 mg/kg, iv and 2 mg/kg, po by HPLC analysis; format: ADME, organism-based; settings: in vivo
How it was run: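 Cannulated (jugular and carotid) male Sprague-Dawley rats, 200–250 g, n = 2; 1 mg/kg iv and 2 mg/kg po crossover after 24 h washout; dosed in 20% β-cyclodextrin pH-adjusted with methanesulfonic acid; 12 serial blood samples over 24 h; plasma by LC-MS/MS; noncompartmental analysis.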

[12] = Drug uptake in brain of cPP-induced feeding rat model at 3 mg/kg, po after 1 hr; format: ADME, organism-based; design: dose 3 mg/kg, route oral; settings: read-out: Drug uptake
How it was run: (§2)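 Satellite rats (n = 2/dose) sampled each week alongside the cPP feeding test; Lu-series dosed po at 3, 10 or 30 mg/kg as suspension in 20% HP-β-cyclodextrin; plasma (ng/mL) and brain tissue (ng/g) levels taken at 1, 2, 4, 6 and 24 h post-dose; mean ± SD reported.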

[13] = Plasma concentration in cPP-induced feeding rat model at 10 mg/kg, po after 2 hrs; format: ADME, organism-based; design: dose 10 mg/kg, route oral; how it was run: as §2
[14] = Drug uptake in brain of cPP-induced feeding rat model at 10 mg/kg, po after 1 hr; format: ADME, organism-based; design: dose 10 mg/kg, route oral; settings: read-out: Drug uptake; how it was run: as §2
[15] = Drug uptake in brain of cPP-induced feeding rat model at 10 mg/kg, po after 6 hrs; format: ADME, organism-based; design: dose 10 mg/kg, route oral; settings: read-out: Drug uptake; how it was run: as §2
[16] = Plasma concentration in cPP-induced feeding rat model at 30 mg/kg, po after 4 hrs; format: ADME, organism-based; design: dose 30 mg/kg, route oral
How it was run: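 Satellite rats (n = 2/dose per week), cannulated in the lateral cerebral ventricle for the feeding study, dosed orally at 3, 10 or 30 mg/kg as a suspension in 20% HP-β-cyclodextrin. Plasma was sampled 1, 2, 4, 6 or 24 h after dosing, alongside i.c.v. cPP (0.6 nmol) feeding tests. Values are given as mean with SD.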

[17] = Drug uptake in brain of cPP-induced feeding rat model at 30 mg/kg, po after 1 hr; format: ADME, organism-based; design: dose 30 mg/kg, route oral; settings: read-out: Drug uptake; how it was run: as §2
[18] = Oral bioavailability in mouse at 2 mg/kg by HPLC analysis; format: ADME, organism-based; settings: in vivo
[19] = Tmax in mouse at 1 mg/kg, iv and 2 mg/kg, po by HPLC analysis; format: ADME, organism-based; settings: in vivo
[20] = Volume of distribution at steady state in mouse at 1 mg/kg, iv and 2 mg/kg, po by HPLC analysis; format: ADME, organism-based; settings: in vivo, read-out: Vdss
[21] = biological target: T1, Neuropeptide Y receptor type 5; experiment: Binding affinity to human NPY5 receptor

Chain of Cytochrome P450 2C9 (P11712 whole entry): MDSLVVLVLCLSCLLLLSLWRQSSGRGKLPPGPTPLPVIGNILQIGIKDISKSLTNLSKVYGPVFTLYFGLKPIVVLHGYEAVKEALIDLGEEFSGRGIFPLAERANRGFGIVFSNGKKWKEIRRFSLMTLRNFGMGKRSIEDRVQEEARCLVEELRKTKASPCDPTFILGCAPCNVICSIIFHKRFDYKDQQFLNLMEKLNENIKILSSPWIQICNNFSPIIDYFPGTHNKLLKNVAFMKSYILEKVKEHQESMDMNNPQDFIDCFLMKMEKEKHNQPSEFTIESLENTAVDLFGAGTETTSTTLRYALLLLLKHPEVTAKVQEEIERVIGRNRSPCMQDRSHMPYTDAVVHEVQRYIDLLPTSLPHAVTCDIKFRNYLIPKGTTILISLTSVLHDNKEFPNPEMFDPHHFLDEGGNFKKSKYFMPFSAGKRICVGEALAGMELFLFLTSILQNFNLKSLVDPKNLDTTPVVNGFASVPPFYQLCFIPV
Chain of Cytochrome P450 2C19 (P33261 whole entry): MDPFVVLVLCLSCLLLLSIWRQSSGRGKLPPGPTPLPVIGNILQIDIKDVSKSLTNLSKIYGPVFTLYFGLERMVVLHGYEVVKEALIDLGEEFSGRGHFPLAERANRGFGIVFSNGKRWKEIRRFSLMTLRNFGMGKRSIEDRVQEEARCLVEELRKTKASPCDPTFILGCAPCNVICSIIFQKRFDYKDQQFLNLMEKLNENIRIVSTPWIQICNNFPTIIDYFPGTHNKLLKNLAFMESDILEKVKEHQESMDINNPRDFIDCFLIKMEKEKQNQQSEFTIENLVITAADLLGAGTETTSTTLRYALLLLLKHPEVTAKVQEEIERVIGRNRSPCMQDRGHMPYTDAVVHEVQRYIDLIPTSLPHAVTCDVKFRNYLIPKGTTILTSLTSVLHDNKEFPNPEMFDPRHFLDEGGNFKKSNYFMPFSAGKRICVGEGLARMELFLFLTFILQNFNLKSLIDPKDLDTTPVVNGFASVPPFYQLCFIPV
Chain of Voltage-gated inwardly rectifying potassium channel KCNH2 (Q12809 whole entry): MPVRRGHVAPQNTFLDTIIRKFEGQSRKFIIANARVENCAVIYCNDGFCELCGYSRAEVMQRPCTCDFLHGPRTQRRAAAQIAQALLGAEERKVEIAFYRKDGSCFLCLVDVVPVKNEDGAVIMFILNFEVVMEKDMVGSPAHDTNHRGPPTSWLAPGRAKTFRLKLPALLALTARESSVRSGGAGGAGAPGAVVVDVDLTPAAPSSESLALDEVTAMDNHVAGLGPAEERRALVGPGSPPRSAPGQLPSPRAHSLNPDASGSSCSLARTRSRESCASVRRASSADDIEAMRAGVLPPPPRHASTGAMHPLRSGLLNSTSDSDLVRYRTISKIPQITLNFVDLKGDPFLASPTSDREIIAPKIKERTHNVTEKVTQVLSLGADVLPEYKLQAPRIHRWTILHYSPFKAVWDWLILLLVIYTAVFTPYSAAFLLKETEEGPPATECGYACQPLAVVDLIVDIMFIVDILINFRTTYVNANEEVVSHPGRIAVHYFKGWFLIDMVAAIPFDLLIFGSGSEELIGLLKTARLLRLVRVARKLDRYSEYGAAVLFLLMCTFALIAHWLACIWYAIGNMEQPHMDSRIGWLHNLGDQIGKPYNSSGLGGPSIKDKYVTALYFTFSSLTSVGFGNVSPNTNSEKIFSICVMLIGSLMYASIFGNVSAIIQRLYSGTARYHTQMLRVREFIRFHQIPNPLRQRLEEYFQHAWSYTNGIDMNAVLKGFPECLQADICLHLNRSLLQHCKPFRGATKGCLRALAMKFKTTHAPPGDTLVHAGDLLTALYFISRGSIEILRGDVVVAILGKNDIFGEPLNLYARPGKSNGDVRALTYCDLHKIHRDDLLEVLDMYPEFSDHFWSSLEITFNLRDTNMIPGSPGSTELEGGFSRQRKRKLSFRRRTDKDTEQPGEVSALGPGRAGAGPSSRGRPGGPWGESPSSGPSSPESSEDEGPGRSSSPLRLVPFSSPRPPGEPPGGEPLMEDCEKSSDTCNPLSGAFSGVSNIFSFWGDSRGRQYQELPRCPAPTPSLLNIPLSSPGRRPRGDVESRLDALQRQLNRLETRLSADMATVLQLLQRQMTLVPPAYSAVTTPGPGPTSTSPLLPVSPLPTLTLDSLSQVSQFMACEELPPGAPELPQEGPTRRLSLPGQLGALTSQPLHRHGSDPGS
Chain of Neuropeptide Y receptor type 4 (P50391 whole entry): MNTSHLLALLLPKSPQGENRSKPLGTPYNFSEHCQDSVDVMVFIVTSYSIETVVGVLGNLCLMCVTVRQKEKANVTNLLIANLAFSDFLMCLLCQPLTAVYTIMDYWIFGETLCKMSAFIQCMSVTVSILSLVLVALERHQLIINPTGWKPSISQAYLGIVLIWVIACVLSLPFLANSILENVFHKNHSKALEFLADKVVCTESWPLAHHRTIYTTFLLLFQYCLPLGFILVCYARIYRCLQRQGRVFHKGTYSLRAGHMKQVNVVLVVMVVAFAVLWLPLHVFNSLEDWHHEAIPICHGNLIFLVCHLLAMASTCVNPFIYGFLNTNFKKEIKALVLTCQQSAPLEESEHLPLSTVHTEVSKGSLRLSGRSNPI

For `CS(=O)(=O)NC[C@H]1CC[C@H](Nc2nc3c(s2)CCSc2ccccc2-3)CC1`, the IC50 [1] was 1.8 nM, the IC50 [2] was > 1000 nM and the CL (Liver microsomes) was 2.5 L/min. The concentration at 4 h [3] was 320 ng/mL, the concentration at 4 h [4] was 460 ng/g and the IC50 [5] was > 10000 nM. The fraction unbound [6] was 0.018, the IC50 (Cytochrome P450 1A2) was > 10000 nM and the IC50 (Cytochrome P450 2C9) was > 10000 nM. The IC50 (Cytochrome P450 2C19) was > 10000 nM, the Papp A→B [7] was 36.7 ×10⁻⁶ cm/s and the Papp B→A [8] was 40.4 ×10⁻⁶ cm/s. It also gave a bioavailability [9] of 92%, a Vd [10] of 3.3 L/kg and a half-life [11] of 6.3 h. The concentration at 1 h [12] was 54 ng/g, the concentration at 2 h [13] was 260 ng/mL and the concentration at 1 h [14] was 179 ng/g. For the same molecule, the concentration at 6 h [15] was 124 ng/g, the concentration at 4 h [16] was 519 ng/mL and the concentration at 1 h [17] was 288 ng/g. For the same molecule, the bioavailability [18] was 42%, the Tmax [19] was 1.3 h and the Vd [20] was 3.6 L/kg. The Ki [21] was 1.5 nM.
